The values that follow come from ChEMBL document CHEMBL2331484, “Synthesis and biological evaluation of scopoletin derivatives” (Bioorg Med Chem, 2013).

For orientation: IC50 means the concentration at which inhibition is half-maximal.

Calls of active or inactive are those of the source. The rule behind the calls is not given here.

Assay [1] concerns HUVEC. Put plainly: Antiproliferative activity against HUVEC assessed as growth inhibition rate at 100 uM after 24 hrs by MTT assay. The class given is functional. To be noted: Homo sapiens, read-out: GI. The procedure, abridged: (§1)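 HUVECs (passages 3–5, primary cord isolates) seeded at 1 × 10⁴ cells/well. Medium replaced with M199 containing 1% FBS plus compound. Viability read by MTT after 24 h. Percent inhibition was calculated from A570 minus A630 of treated versus control wells, and IC50 determined. Triplicate experiments, means ± SEM.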

The test system of assay [2] is HUVEC. Put plainly: Antiproliferative activity against HUVEC assessed as growth inhibition rate at 10 uM after 24 hrs by MTT assay. It counts as functional. To be noted: Homo sapiens, read-out: GI. Summed up:
as §1
(In general: Formazan colour is commonly taken as a measure of viable cells.)

Assay [3] relates to PANC-1. Put plainly: Inhibition of MMP-2 protein expression in human PANC1 cells at 10 to 50 umol/L after 24 hrs by SDS-PAGE analysis. The class given is functional, cell-based. Summed up:
(§2)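 Gelatin zymography of culture medium from equal numbers of PANC-1 cells exposed to compound for 24 h. Samples run non-reduced and unboiled on 10% polyacrylamide with 1 mg/mL gelatin. Gel washed in 2.5% Triton X-100 buffer, digested 14 h at 37 °C in Tris–HCl/CaCl2/ZnCl2 buffer pH 7.6, then Coomassie-stained. Clear bands imaged.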

The subject of assay [4] is PANC-1. The assay is described as follows: Inhibition of MMP-9 protein expression in human PANC1 cells at 10 to 50 umol/L after 24 hrs by SDS-PAGE analysis. It counts as functional, cell-based. The procedure, abridged: as §2
Assay [5] concerns HUVEC. Put plainly: Antiangiogenic activity against HUVEC assessed as inhibition of VEGF-induced branching and network formation at 25 umol/L after 5 hrs by microscopy. The following applies: Homo sapiens. It counts as functional, cell-based. The procedure, abridged:
(§3)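 Matrigel-coated wells gelled 37 °C 30 min. DMSO or compound (final 25 µmol/L) added for 30 min before plating. After 5 h, enclosed complete tubes counted in five random fields by microscopy. Triplicate experiments, means ± SEM.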

Assay [6] deals with HUVEC. Put plainly: Antiangiogenic activity against HUVEC assessed as inhibition of VEGF-induced tube formation at 25 umol/L after 5 hrs by microscopy. It counts as functional, cell-based. To be noted: Homo sapiens. The procedure, abridged:
as §3

The test system of assay [7] is HUVEC. The assay is described as follows: Antiangiogenic activity against HUVEC assessed as inhibition of VEGF-induced cell migration at 25 umol/L after 20 hrs by Boyden chamber assay. The class given is functional, cell-based. The following applies: Homo sapiens. Summed up:
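Boyden chamber, 8.0 µm membrane. HUVECs at 80% confluence serum-starved 12 h in basal medium and suspended at 1 × 10⁶ cells/mL. Pre-treated 30 min at room temperature with DMSO or compound (final 25 µmol/L). After 20 h cells fixed, stained, and counted in five random fields. Triplicate experiments.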

A further assay has as its system HuT78. Put plainly: Cytotoxicity against human HUT78 cells after 24 hrs by MTT assay. The class given is functional, cell-based. The following applies: HuT78, 24 h.
In the next assay the test system is K562. The assay is described as follows: Cytotoxicity against human K562 cells after 24 hrs by MTT assay. The class given is functional, cell-based. The following applies: K562, 24 h.
A further assay has as its system HL-60. The assay is described as follows: Cytotoxicity against human HL60 cells after 24 hrs by MTT assay. The class given is functional, cell-based. The following applies: HL-60, 24 h.
Assay [8] in a line: Cytotoxicity against human SHG44 cells after 24 hrs by MTT assay. The class given is functional, cell-based. To be noted: SHG-44, 24 h.
The subject of another assay is A-431. Put plainly: Cytotoxicity against human A431 cells after 24 hrs by MTT assay. It counts as functional, cell-based. To be noted: A-431, 24 h.
A further assay relates to A549. The assay is described as follows: Cytotoxicity against human A549 cells after 24 hrs by MTT assay. The class given is functional, cell-based. The following applies: A549, 24 h.
The test system of the next assay is MKN-45. Put plainly: Cytotoxicity against human MKN45 cells after 24 hrs by MTT assay. It counts as functional, cell-based. The following applies: MKN-45, 24 h.
For a further assay, the system named is HCT-116. The assay is described as follows: Cytotoxicity against human HCT116 cells after 24 hrs by MTT assay. The class given is functional, cell-based. To be noted: HCT-116, 24 h.
The test system of the next assay is HepG2. Put plainly: Cytotoxicity against human HepG2 cells after 24 hrs by MTT assay. The class given is functional, cell-based. The following applies: HepG2, 24 h.
For another assay, the system named is MDA-MB-231. The assay is described as follows: Cytotoxicity against human MDA-MB-231 cells after 24 hrs by MTT assay. The class given is functional, cell-based. To be noted: MDA-MB-231, 24 h.
The test system of a further assay is MDA-MB-435. Put plainly: Cytotoxicity against human MDA-MB-435 cells after 24 hrs by MTT assay. It counts as functional, cell-based. The following applies: MDA-MB-435, 24 h.
A further assay has as its system BXPC-3. Put plainly: Cytotoxicity against human BxPC3 cells after 24 hrs by MTT assay. It counts as functional, cell-based. To be noted: BXPC-3, 24 h.
Assay [9] concerns PANC-1. The assay is described as follows: Cytotoxicity against human PANC1 cells after 24 hrs by MTT assay. The class given is functional, cell-based. To be noted: PANC-1, 24 h.
For a further assay, the system named is PBMC. Put plainly: Cytotoxicity against human PBMC after 24 hrs by MTT assay. The class given is cell-based.
For assay [10], the system named is HUVEC. Put plainly: Antiangiogenic activity against HUVEC assessed as inhibition of VEGF-induced migration at 25 umol/L after 20 hrs by microscopy. To be noted: Homo sapiens.
The subject of assay [11] is HUVEC. The assay is described as follows: Antiproliferative activity against HUVEC assessed as growth inhibition rate after 24 hrs by MTT assay. The following applies: Homo sapiens. The class given is functional, cell-based. The procedure, abridged: as §1

With `COc1cc2ccc(=O)oc2cc1OCC(=O)c1ccc(F)cc1`, the inhibition of growth at 100 µM in the assay with HUVEC [1] is 16.6%. Besides, the inhibition of growth at 10 µM in the assay on HUVEC [2] is 3.6%.

In the case of `COc1cc2ccc(=O)oc2cc1OCC(=O)c1ccc(Cl)c(Cl)c1`, the inhibition of growth at 100 µM in the assay with HUVEC [1] worked out at 42.8%. For the same molecule, the inhibition of growth at 10 µM with HUVEC [2] was 0%.

For `CCN(CC)CC(O)COc1cc2oc(=O)ccc2cc1OC` (centres undefined), in the assay with HUVEC [1], the inhibition of growth at 100 µM is 0.3%. For the same molecule, in the assay on HUVEC [2], the inhibition of growth at 10 µM stood at 0.5%.

`COc1cc2ccc(=O)oc2cc1OCC(O)CNC(C)C` (centres undefined): the inhibition of growth at 100 µM in the assay on HUVEC [1] stood at 6.3%. In the assay with HUVEC [2], the inhibition of growth at 10 µM is 0.1%.

Regarding `COc1cc2ccc(=O)oc2cc1OCCN1CCOCC1`, the inhibition of growth at 100 µM in the assay with HUVEC [1] stood at 1.9%. Further, the inhibition of growth at 10 µM in the assay on HUVEC [2] amounted to 0%.

For the molecule `COc1cc2ccc(=O)oc2cc1O` [SCOPOLETIN], the inhibition result in the assay on PANC-1 [3] and in the assay with PANC-1 [4] was “Active” in each case. Besides, the inhibition entry in the assay with HUVEC [5], in the assay with HUVEC [6], in the assay on HUVEC [7] and in the assay with HUVEC [10] was “inactive” each time. In addition, the IC50 (in the assay with HuT78; in the assay on K562; in the assay on HL-60; in assay [8]; with A-431; in the assay on A549) was over 100 µM throughout. In addition, the 50% inhibitory concentration (IC50) with MKN-45, in the assay on HCT-116, in the assay on HepG2, in the assay on MDA-MB-231, in the assay with MDA-MB-435 and with BXPC-3 was over 100 µM each time. The IC50 with PANC-1 [9] and with PBMC was over 100 µM each time. Besides, the inhibition of growth at 100 µM in the assay on HUVEC [1] came to 2.1%. The inhibition of growth at 10 µM in the assay on HUVEC [2] was found to be 0%.

Take `COc1cc2ccc(=O)oc2cc1OCCCCl`: the inhibition of growth at 100 µM with HUVEC [1] worked out at 9.4%. Further, the inhibition of growth at 10 µM with HUVEC [2] amounted to 0.1%.

On to `COc1cc2ccc(=O)oc2cc1OCCN1CCCCC1`, for which the inhibition of growth at 100 µM in the assay on HUVEC [1] amounted to 6.1%. Moreover, the inhibition of growth at 10 µM with HUVEC [2] turned out to be 0.1%.

Regarding `COc1cc2ccc(=O)oc2cc1OCC1CO1` (centres undefined), the half-maximal inhibitory concentration (IC50) in the assay on HUVEC [11] was 5.3 µM. Moreover, in the assay with HUVEC [1], the inhibition of growth at 100 µM came to 95.5%. The inhibition of growth at 10 µM in the assay with HUVEC [2] came to 62.2%.

As for `COc1cc2ccc(=O)oc2cc1OCCN1CCCC1`, in the assay with HUVEC [1], the inhibition of growth at 100 µM is 7.9%. In addition, the inhibition of growth at 10 µM in the assay with HUVEC [2] is 1.9%.

As to `COc1ccc(C(=O)COc2cc3oc(=O)ccc3cc2OC)cc1`, the IC50 in the assay with HUVEC [11] was 37.5 µM. The inhibition of growth at 100 µM in the assay on HUVEC [1] worked out at 85.6%. In addition, the inhibition of growth at 10 µM in the assay with HUVEC [2] amounted to 7.6%.
